In ChEMBL document CHEMBL2384986, “Re-evolution of the 2-phenylquinolines: ligand-based design, synthesis, and biological evaluation of a potent new class of Staphylococcus aureus NorA efflux pump inhibitors to combat antimicrobial resistance” (J Med Chem, 2013):
Calls of active or inactive are those of the source. The calls are words filed in the database; no cut-off is given here.

Assays:
[1] = biological target: T1, Quinolone resistance protein NorA (Staphylococcus aureus) (UniProt P0A0J7); assay: Inhibition of NorA in Staphylococcus aureus K2378 assessed as reduction of ciprofloxacin MIC at 0.78 to 100 ug/mL relative to control
T1 sequence (whole entry): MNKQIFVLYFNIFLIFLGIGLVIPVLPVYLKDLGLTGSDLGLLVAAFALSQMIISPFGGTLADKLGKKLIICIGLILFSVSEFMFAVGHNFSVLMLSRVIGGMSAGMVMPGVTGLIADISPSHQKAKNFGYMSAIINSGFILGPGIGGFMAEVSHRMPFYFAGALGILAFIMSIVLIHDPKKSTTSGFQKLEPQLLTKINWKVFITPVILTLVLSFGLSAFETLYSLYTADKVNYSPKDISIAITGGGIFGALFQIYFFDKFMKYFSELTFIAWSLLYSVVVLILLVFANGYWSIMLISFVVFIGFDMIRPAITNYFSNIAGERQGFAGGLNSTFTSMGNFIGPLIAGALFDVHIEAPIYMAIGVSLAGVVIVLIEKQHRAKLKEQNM
Procedure, shortened: (§1)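 Ciprofloxacin MIC determined by CLSI broth microdilution, alone and combined with scalar dilutions of freshly prepared test compound; checkerboard combination format. Strains: ATCC 25923 (wild type), SA-1199 (norA wt), SA-1199B (norA overexpressing, GrlA A116E), SA-K2378 (norA on multicopy pCU1) and SA-K1902 (norA-deleted).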

Staphylococcus aureus [2] = assay: Reduction of ciprofloxacin MIC in norA-deficient Staphylococcus aureus K1902 at 0.78 to 100 ug/mL; type: functional, organism-based; procedure, shortened: as §1
[3] = biological target: T1, Quinolone resistance protein NorA (Staphylococcus aureus); assay: Inhibition of wild type NorA in Staphylococcus aureus 1199 assessed as reduction of ciprofloxacin MIC at 0.78 to 100 ug/mL; procedure, shortened: as §1
[4] = biological target: T1, Quinolone resistance protein NorA (Staphylococcus aureus); assay: Inhibition of NorA in Staphylococcus aureus ATCC 25923 assessed as reduction of ciprofloxacin MIC at 0.78 to 100 ug/mL; procedure, shortened: as §1
Staphylococcus aureus [5] = assay: Antibacterial activity against Staphylococcus aureus 1199B overexpressing NorA and grlA A116E mutant assessed as growth inhibition by microdilution method; type: functional
Procedure, shortened: (§2)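 Broth microdilution MIC per CLSI guidelines for intrinsic antistaphylococcal activity; highest concentration tested 100 μg/mL. SA-1199 is the norA wild-type parent, SA-1199B overexpresses norA and carries GrlA A116E, and SA-K2378 overexpresses norA from multicopy plasmid pCU1 in the norA-deleted SA-K1902 background.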

[6] = biological target: Quinolone resistance protein NorA (Staphylococcus aureus, UniProt P0A0J7); assay: Inhibition of NorA in Staphylococcus aureus 1199B harboring grlA A116E mutant assessed as inhibition of ethidium bromide efflux measured for 5 mins by fluorometric analysis
Procedure, shortened: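 Fluorometric EtBr efflux assay in SA-1199B (norA overexpressing, GrlA A116E) over a 5 min time course, compared with no-inhibitor control. Increasing inhibitor concentrations were tested, and IC50 was read by inspection of the dose-response plots. Usually run in duplicate.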

[7] = biological target: T1, Quinolone resistance protein NorA (Staphylococcus aureus); assay: Inhibition of NorA in Staphylococcus aureus 1199B harboring grlA A116E mutant assessed as inhibition of ethidium bromide efflux at 50 uM measured for 5 mins by fluorometric analysis relative to control
Procedure, shortened: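 EtBr loss from SA-1199B (norA overexpressing, GrlA A116E) measured fluorometrically with inhibitor at 50 μM, compared with no-inhibitor control. Read-out is mean total efflux over a 5 min time course, expressed as percent reduction in efflux. Usually run in duplicate.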

Staphylococcus aureus [8] = assay: Antibacterial activity against Staphylococcus aureus 1199 harboring wild type norA assessed as growth inhibition by microdilution method
Staphylococcus aureus [9] = assay: Antibacterial activity against Staphylococcus aureus K2378 overexpressing norA assessed as growth inhibition by microdilution method; type: functional; procedure, shortened: as §2
Staphylococcus aureus [10] = assay: Antibacterial activity against norA-deficient Staphylococcus aureus K1902 assessed as growth inhibition by microdilution method; type: functional
Procedure, shortened: (§3)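 Broth microdilution MIC determination following CLSI guidelines. Strains: wild-type ATCC 25923 and SA-K1902 (norA−). Intrinsic activity was tested up to a top concentration of 100 μg/mL.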

Staphylococcus aureus [11] = assay: Antibacterial activity against wild type Staphylococcus aureus ATCC 25923 assessed as growth inhibition by microdilution method; type: functional; procedure, shortened: as §3
Staphylococcus aureus [12] = assay: Inhibition of MepA in Staphylococcus aureus K2886 assessed as reduction of ethidium bromide MIC at 0.78 to 100 ug/mL
Procedure, shortened: (§4)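 The strains are norA-deleted S. aureus carrying pALC2073-mepA (K2886) or the empty pALC2073 vector (K2885). Cloned genes are under a xyl/tetO promoter, induced by 0.05 μg/mL tetracycline, which was present in all experiments with these strains. EtBr MICs were determined by CLSI microdilution, with and without test compound.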

Staphylococcus aureus [13] = assay: Reduction of ethidium bromide MIC in mepA-deficient Staphylococcus aureus K2885 at 0.78 to 100 ug/mL; type: functional, organism-based; procedure, shortened: as §4

SMILES | MIC (Staphylococcus aureus [5]) | IC50 [6] | inhibition [7] | MIC (Staphylococcus aureus [8]) | other results
CCCOc1ccc(-c2cc(OCCN3CCC4(CC3)OCCO4)c3ccccc3n2)cc1 | > 200 µM | 8.5 µM | 80.4% | > 100 µg/mL | fold change (FC) [1]: 4; Activity (Staphylococcus aureus [2]): inactive; inhibition [3]: inactive; inhibition [4]: inactive
CCCOc1ccc(-c2cc(OCCn3cccc3)c3ccccc3n2)cc1 |  |  | 4.1% |  | 
CCCOc1ccc(-c2cc(OC3CCCN(C)C3)c3ccccc3n2)cc1 (centres undefined) | > 200 µM | 8 µM | 88.2% | > 100 µg/mL | fold change (FC) [1]: 4; Activity (Staphylococcus aureus [2]): inactive; inhibition [3]: inactive; inhibition [4]: inactive
O=C(O)c1cn(C2CC2)c2cc(N3CCNCC3)c(F)cc2c1=O [CIPROFLOXACIN] |  |  |  | 0.63 µg/mL | MIC (Staphylococcus aureus [9]): 2.5 µg/mL; MIC (Staphylococcus aureus [10]): 0.63 µg/mL; MIC (Staphylococcus aureus [11]): 0.31 µg/mL
CCCOc1ccc(-c2cc(OCCN(CC)CC)c3ccccc3n2)cc1 | > 200 µM | 8.9 µM |  | > 100 µg/mL | fold change (FC) [1]: 4; Activity (Staphylococcus aureus [2]): inactive; inhibition [3]: inactive; inhibition [4]: inactive; MIC (Staphylococcus aureus [9]): 50 µg/mL; MIC (Staphylococcus aureus [10]): 50 µg/mL; MIC (Staphylococcus aureus [11]): 100 µg/mL
CCCOc1ccc(-c2cc(OCCN(C(C)C)C(C)C)c3ccccc3n2)cc1 | > 200 µM | 8.3 µM | 88.2% | > 100 µg/mL | inhibition (Staphylococcus aureus [12]): Active; Activity (Staphylococcus aureus [13]): inactive; fold change (FC) [1]: 4; Activity (Staphylococcus aureus [2]): inactive; inhibition [3]: inactive; inhibition [4]: inactive; MIC (Staphylococcus aureus [9]): > 100 µg/mL; MIC (Staphylococcus aureus [10]): 100 µg/mL; MIC (Staphylococcus aureus [11]): > 100 µg/mL
COC(=O)[C@H]1[C@H]2C[C@@H]3c4[nH]c5cc(OC)ccc5c4CCN3C[C@H]2C[C@@H](OC(=O)c2cc(OC)c(OC)c(OC)c2)[C@@H]1OC [RESERPINE] | > 150 µM | 9.2 µM |  | > 100 µg/mL | fold change (FC) [1]: 4; Activity (Staphylococcus aureus [2]): inactive; inhibition [3]: inactive; inhibition [4]: inactive; MIC (Staphylococcus aureus [9]): > 100 µg/mL; MIC (Staphylococcus aureus [10]): > 100 µg/mL; MIC (Staphylococcus aureus [11]): > 100 µg/mL
CCCOc1ccc(-c2cc(OCCN3CCN(Cc4ccccc4)CC3)c3ccccc3n2)cc1 | > 200 µM | 3.8 µM | 81.2% | > 100 µg/mL | inhibition (Staphylococcus aureus [12]): Active; Activity (Staphylococcus aureus [13]): inactive; fold change (FC) [1]: 4; Activity (Staphylococcus aureus [2]): inactive; inhibition [3]: inactive; inhibition [4]: inactive; MIC (Staphylococcus aureus [9]): > 100 µg/mL; MIC (Staphylococcus aureus [10]): > 100 µg/mL; MIC (Staphylococcus aureus [11]): > 100 µg/mL
CCCOc1ccc(-c2cc(OCCN3CCCC3)c3ccccc3n2)cc1 | > 200 µM | 9.3 µM | 94.2% |  | 
CCCOc1ccc(-c2cc(OCCN3CCC(=O)CC3)c3ccccc3n2)cc1 | > 200 µM |  | 71.7% |  | 
CCCCN(CCCC)CCOc1cc(-c2ccc(OCCC)cc2)nc2ccccc12 | > 200 µM | 9.2 µM | 88.6% |  | 
CCCOc1ccc(-c2cc(OCCCN(C)C)c3ccccc3n2)cc1.Cl | > 200 µM | 3.9 µM | 90.6% | > 100 µg/mL | inhibition (Staphylococcus aureus [12]): Active; Activity (Staphylococcus aureus [13]): inactive; fold change (FC) [1]: 4; Activity (Staphylococcus aureus [2]): inactive; inhibition [3]: inactive; inhibition [4]: inactive; MIC (Staphylococcus aureus [9]): 25 µg/mL; MIC (Staphylococcus aureus [10]): 25 µg/mL; MIC (Staphylococcus aureus [11]): > 100 µg/mL
CCCOc1ccc(-c2cc(OCCN3CCc4cc(OC)c(OC)cc4C3)c3ccccc3n2)cc1 |  |  | 79.6% |  | 
CCCOc1ccc(-c2cc(OCCN3CCc4ccccc4C3)c3ccccc3n2)cc1 |  |  | 67.9% |  | 
CCCOc1ccc(-c2cc(OCCN(CC)Cc3ccccc3)c3ccccc3n2)cc1 | > 200 µM |  | 72.5% |  | 
CCCOc1ccc(-c2cc(OCCC(C)C)c3ccccc3n2)cc1 |  |  | 33.2% |  | 
CCCOc1ccc(-c2cc(OCCN3CCN(C)CC3)c3ccccc3n2)cc1 | > 200 µM | 9.7 µM | 91% |  | 
CCCOc1ccc(-c2cc(OCCN)c3ccccc3n2)cc1 | > 310 µM | 9.3 µM | 96.1% |  | 
CCCOc1ccc(-c2cc(OC(C)CN(C)C)c3ccccc3n2)cc1 (racemic) | > 200 µM | 13.3 µM | 86.2% |  | 
CCCOc1ccc(-c2cc(OCC(C)N(C)C)c3ccccc3n2)cc1.Cl (centres undefined) | > 200 µM | 7.5 µM | 90.4% | > 100 µg/mL | fold change (FC) [1]: 4; Activity (Staphylococcus aureus [2]): inactive; inhibition [3]: inactive; inhibition [4]: inactive
CCCOc1ccc(-c2cc(OCCN(Cc3ccccc3)Cc3ccccc3)c3ccccc3n2)cc1 |  |  | 0% |  | 
Fc1ccc([C@H]2CCNC[C@@H]2COc2ccc3c(c2)OCO3)cc1 |  |  | 85% |  | 
CCCOc1ccc(-c2cc(OCCN3CCSCC3)c3ccccc3n2)cc1 |  |  | 57.7% |  | 
CCCOc1ccc(-c2cc(OC3CN4CCC3CC4)c3ccccc3n2)cc1 (centres undefined) | > 200 µM | 14.8 µM | 91.3% |  | 
CCCOc1ccc(-c2cc(OCc3ccccn3)c3ccccc3n2)cc1 |  |  | 19.6% |  | 
CCCOc1ccc(-c2cc(OCCN3CCOCC3)c3ccccc3n2)cc1 | > 200 µM | 10.7 µM | 86.9% |  | 
CCCOc1ccc(-c2cc(OCCN3C(=O)c4ccccc4C3=O)c3ccccc3n2)cc1 |  |  | 8.3% |  | 
CCCOc1ccc(-c2cc(OCCN(C)C)c3ccccc3n2)cc1 | > 249 µM | 9.9 µM | 92% |  | 
